Measured values from paper PMC7357173 (Toxicological Sciences, 2020).
Structures can show the parent of a compound that is named as a salt.

How the values were obtained:
Assay type in all cases: cell-based, human
HepG2 cells [1] = test: Cellular ATP
How it was run: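 HepG2 in supplemented MEM (10% FBS), kept below 85% confluence and ≤8 passages. Treated with 8-point dilutions from DMSO stocks (0.5% DMSO final) at 37°C, 5% CO2. Cellular ATP read by CellTiterGlo luminescence, normalized to vehicle wells as fold change. Run once, triplicate wells per concentration. PoD taken from Bayesian concentration–response fits.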

HepG2 cells [2] = test: Glutathione content
HepG2 cells [3] = test: Cellular stress panel as a whole; conditions: for bioactivity group: HepG2 cellular stress panel
How it was run: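 HepG2 exposed 1, 6 or 24 h to 8 nominal concentrations (0.5% DMSO), one run, 3 technical replicates each. Per-plate raw values divided by the median control and log2-transformed; concentrations log10-transformed. Bayesian fit with a Student's t (5 df) replicate model and well-position scale term. PoD found by linear interpolation; CDS is the fraction of 10 000 samples yielding a PoD.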

HepG2 cells [4] = test: Phospholipidosis; conditions: HepG2, 24 h
How it was run: (§1)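 High-content imaging of HepG2 seeded at 10 000 (24 h) or 12 500 (6, 1 h) cells/well and adhered overnight. Triplicate wells at 8 concentrations, 0.5% DMSO. Mito-mass stained with a mitochondria-specific fluorescent dye; PLD detected by a dye conjugating to phospholipids. Cells fixed in 4% formaldehyde with Hoechst 33342 where required. Eight fields imaged per well (10×); intensity compared against vehicle wells.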

IL-8 = IL-8 secretion, ELISA of HepG2 supernatants; conditions: HepG2, 24 h
How it was run: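 HepG2 grown and exposed as for the other assays: 8 concentrations from DMSO stocks, 0.5% DMSO final, 37°C, 5% CO2, triplicate wells, one run. 50 µl of supernatant collected after the incubation and assayed for IL-8 by ELISA kit. Values divided by the plate median control, log2-transformed and fitted by Bayesian concentration–response modelling to give PoD.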

HepG2 cells [5] = test: Mitochondrial mass; conditions: HepG2, 1, 6 and 24 h; subcytotoxic PoD
How it was run: as §1

HepG2 cells [6] = test: Oxygen consumption rate
How it was run: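 HepG2 seeded at 16 000 cells/well, attached overnight, then treated 1, 6 or 24 h; the final 60 min was in unbuffered DMEM (10 mM glucose, 30 mM NaCl, 1 mM pyruvate, 2 mM L-alanyl-glutamine, pH 7.4, 37°C). Four baseline and six post-compound reads (3-min mix, 4-min read). Then oligomycin 1 μM, FCCP 0.5 μM and rotenone/antimycin A 1 μM each. Values baseline-normalized and corrected for nonmitochondrial OCR.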

HepG2 cells [7] = test: Mitochondrial ROS; conditions: HepG2, all timepoints, highest concentration

O=c1ccc2ccccc2o1 [Coumarin]
change in cellular ATP (lowest PoD) (HepG2 cells [1]; HepG2, 6 and 24 h): decrease
change in glutathione (HepG2 cells [2]; HepG2, 24 h): increase
all PoDs of the panel (HepG2 cells [3]; HepG2, around the top concentration tested): ~1000 µM
bioactivity group (HepG2 cells [3]): 1
change in phospholipidosis (HepG2 cells [4]): decrease
change in IL-8 (IL-8): decrease

O=C(O)Cc1ccccc1Nc1c(Cl)cccc1Cl [Diclofenac, Diclofenac sodium salt]
estimated plasma Cmax compared with minimum PoD (HepG2 cells [3]; total Cmax of Table 2 vs nominal in vitro PoD): approximately one order of magnitude below the lowest PoD

COc1cccc2c1C(=O)c1c(O)c3c(c(O)c1C2=O)C[C@@](O)(C(=O)CO)C[C@@H]3O[C@H]1C[C@H](N)[C@H](O)[C@H](C)O1 [Doxorubicin, Doxorubicin hydrochloride]
change in cellular ATP (HepG2 cells [1]; HepG2, 6 h): increases
change in cellular ATP (HepG2 cells [1]; HepG2, 24 h): loss
change in glutathione (HepG2 cells [2]; HepG2, 1 h): Increases
change in glutathione (HepG2 cells [2]; HepG2, 24 h): loss
change in mitochondrial mass (HepG2 cells [5]): increases

NC(=O)c1cccnc1 [Niacinamide, Nicotinamide]
change in IL-8 (IL-8): small but appreciable decrease

OCCOc1ccccc1 [Phenoxyethanol, 2-Phenoxyethanol]
concentration-responses among all 36 biomarkers (HepG2 cells [3]; HepG2, up to 1000 µM): no concentration-responses could be detected

CCc1ccc(CCOc2ccc(CC3SC(=O)NC3=O)cc2)nc1 (stereo not drawn) [Pioglitazone, Pioglitazone hydrochloride]
change in OCR and reserve capacity (HepG2 cells [6]; HepG2, concentrations between 40 and 100 µM): increase
change in OCR and reserve capacity (HepG2 cells [6]; HepG2, concentrations up to 10 µM): decrease

C[S+]([O-])CCCCN=C=S [Sulforaphane, L-Sulforaphane]
bioactivity group (HepG2 cells [3]): 3

Oc1cc(Cl)ccc1Oc1ccc(Cl)cc1Cl [Triclosan]
change in cellular ATP (HepG2 cells [1]; HepG2, 6 h): increase
change in cellular ATP (HepG2 cells [1]; HepG2, 24 h): reduction
increase in mitochondrial superoxide (MitoROS) (HepG2 cells [7]): 2- to 4 fold

Cc1c(C)c2c(c(C)c1O)CCC(C)(COc1ccc(CC3SC(=O)NC3=O)cc1)O2 (stereo not drawn) [Troglitazone]
effect on OCR (HepG2 cells [6]; HepG2, two highest concentrations (40 and 100 µM)): reduced the OCR near to zero
